Data set [1] has as its system Mus musculus. In words: Toxicity in KK-Ay diabetic mouse model assessed as changes in body weight at 1 to 5 mg/kg/day administered via oral gavage once daily measured every 3 days during first two weeks of compound dosing. The class given is organism-based. The settings on record: in vivo, 72 h. In outline: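 In high-fat-fed KK-Ay mice gavaged once daily for 21 days, individual body weight and cage food consumption were recorded every 3 days. Mean ± SEM, n = 8.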

The subject of data set [2] is Mus musculus. Kind of data set: Antidiabetic activity in KK-Ay diabetic mouse model assessed as reduction in free diet blood glucose level at 1 to 5 mg/kg/day administered via oral gavage once daily measured on day 3 post dose. The class given is functional, organism-based. A digest of the protocol: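 Non-fasted (free diet) blood glucose was tracked serially in high-fat-fed KK-Ay mice given daily gavage doses (1 or 5 mg/kg; rosiglitazone 10 mg/kg). Mean ± SEM, n = 8.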

For data set [3], the system named is Mus musculus. Kind of data set: Hypolipidemic activity in KK-Ay diabetic mouse model assessed as reduction in serum total cholesterol level at 1 to 5 mg/kg/day administered via oral gavage once daily for 21 days. The class given is functional, organism-based. A digest of the protocol: (§1)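 Male KK-Ay mice (8 weeks old) on high-fat diet with water ad libitum, dosed by gavage once daily for 21 days (1 or 5 mg/kg test; rosiglitazone 10 mg/kg); female C57BL/6J mice as normal controls. Blood collected at study end. Serum lipids, insulin and glucose measured per cited method. ISI calculated from fasting blood glucose and fasting insulin. Mean ± SEM, n = 7-8.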

In data set [4] the target is T1, 3-hydroxy-3-methylglutaryl-coenzyme A reductase (Sus scrofa) (UniProt Q1W675).
T1 sequence (whole entry): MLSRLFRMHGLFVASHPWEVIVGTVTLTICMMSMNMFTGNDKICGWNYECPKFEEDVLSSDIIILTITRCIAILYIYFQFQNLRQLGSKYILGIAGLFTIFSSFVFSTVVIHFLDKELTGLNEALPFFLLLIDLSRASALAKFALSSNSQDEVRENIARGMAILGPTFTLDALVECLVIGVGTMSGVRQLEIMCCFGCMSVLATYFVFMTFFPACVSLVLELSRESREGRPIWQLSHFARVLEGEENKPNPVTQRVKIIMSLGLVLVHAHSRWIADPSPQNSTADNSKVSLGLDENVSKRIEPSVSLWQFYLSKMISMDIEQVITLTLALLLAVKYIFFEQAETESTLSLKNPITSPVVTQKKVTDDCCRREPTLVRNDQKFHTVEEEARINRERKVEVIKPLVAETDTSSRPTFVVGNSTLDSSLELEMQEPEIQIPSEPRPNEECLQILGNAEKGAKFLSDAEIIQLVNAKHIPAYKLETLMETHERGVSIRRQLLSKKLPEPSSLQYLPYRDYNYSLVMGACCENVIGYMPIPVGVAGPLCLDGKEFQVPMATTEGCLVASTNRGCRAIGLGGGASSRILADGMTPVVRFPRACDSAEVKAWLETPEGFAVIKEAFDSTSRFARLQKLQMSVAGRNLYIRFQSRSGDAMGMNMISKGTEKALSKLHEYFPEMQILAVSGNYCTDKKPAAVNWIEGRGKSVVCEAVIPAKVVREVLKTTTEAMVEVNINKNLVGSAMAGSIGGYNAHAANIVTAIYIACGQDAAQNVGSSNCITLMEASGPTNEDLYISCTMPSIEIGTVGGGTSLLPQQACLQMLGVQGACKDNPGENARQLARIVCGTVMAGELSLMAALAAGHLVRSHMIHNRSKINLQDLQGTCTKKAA
In words: (§2) Inhibition of HMG-CoA reductase in pig liver microsomes using HMG-CoA as substrate preincubated for 5 mins followed by NADPH addition measured after 15 mins by colorimetric method. A digest of the protocol: (§3)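 HMG-CoA reductase activity followed by absorbance at 340 nm. Blank had potassium phosphate buffer instead of enzyme, and control had buffer instead of compound. Percent inhibition calculated from blank-corrected OD.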
On the technique in general: Liver microsomes are a subcellular fraction often used to study metabolism.

For data set [5], the target named is T2, 3-hydroxy-3-methylglutaryl-coenzyme A reductase (Sus scrofa, UniProt Q1W675).
T2 sequence (Q1W675 whole entry): T1 sequence (whole entry)
Described as §2. A digest of the protocol: as §3

The test system of data set [6] is Mus musculus. In words: Acute toxicity in mouse assessed as effect on behavior up to 3 g/kg, po up to 14 days. Conditions: in vivo, 336 h.
In data set [7] the test system is Mus musculus. Kind of data set: Decrease in serum AST level in KK-Ay diabetic mouse model at 1 to 5 mg/kg/day administered via oral gavage once daily for 21 days. The format is functional, organism-based. In outline: as §1
In data set [8] the test system is Mus musculus. In words: Hypolipidemic activity in KK-Ay diabetic mouse model assessed as reduction in serum triglyceride level at 1 to 5 mg/kg/day administered via oral gavage once daily for 21 days. The format is functional, organism-based. In outline: as §1
The subject of data set [9] is Mus musculus. Kind of data set: Antidiabetic activity in KK-Ay diabetic mouse model assessed as reduction in blood glucose level at 5 mg/kg/day administered via oral gavage once daily for 21 days measured at 30 to 60 mins post glucose challenge by oral glucose tolerance test. The class given is functional, organism-based. In outline: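 OGTT on day 21 of daily gavage dosing in KK-Ay mice. Blood glucose read at time points including 30 and 60 min, and the AUC was calculated. Mean ± SEM, n = 8.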

The target of data set [10] is Sucrase-isomaltase, intestinal (Rattus norvegicus, UniProt P23739). Kind of data set: Inhibition of sucrase in rat small intestinal mucosa assessed as reduction in glucose production using sucrose as substrate measured after 40 mins by glucose oxidase assay. A digest of the protocol: (§4)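 Rat small intestinal mucosa enzyme. Compound in DMSO mixed with substrate (maltose, sucrose or pNPG) and enzyme in 0.1 M phosphate buffer pH 6.9, incubated 40 min. Glucose released measured by glucose oxidase kit at 550 nm. Blank lacked enzyme, control lacked compound. Percent inhibition calculated from blank-corrected OD.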

Data set [11] deals with Mus musculus. Kind of data set: Acute toxicity in mouse assessed as effect on physical activity up to 3 g/kg, po up to 14 days. Conditions: in vivo, 336 h.
Data set [12] relates to Mus musculus. In words: Acute toxicity in mouse assessed as mortality up to […], po up to 14 days. Conditions: in vivo, 336 h. The format is organism-based.
A short description of data set [13]: Inhibition of alpha-glucosidase in rat small intestinal mucosa assessed as reduction in glucose production using p-nitrophenyl alpha-D-glucopyranoside as substrate measured after 40 mins by glucose oxidase assay. In outline: as §4
Data set [14] has as its system Mus musculus. In words: Acute toxicity in mouse assessed as changes in nature of urine up to 3 g/kg, po up to 14 days. Conditions: in vivo, 336 h.
Data set [15] deals with Mus musculus. In words: Decrease in hepatocyte hypertrophy in KK-Ay diabetic mouse model at 5 mg/kg/day administered via oral gavage once daily for 21 days by haematoxylin and eosin staining based microscopic or morphometric method. The class given is functional, organism-based. In outline: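 At study end, liver and abdominal white adipose tissue were fixed in 10% formaldehyde PBS (pH 7.4), paraffin-embedded, sectioned and stained with haematoxylin/eosin. Sections were assessed by microscopy or morphometry at 20×.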

For data set [16], the system named is Mus musculus. Kind of data set: Antidiabetic activity in KK-Ay diabetic mouse model assessed as reduction in HbA1C level at 1 to 5 mg/kg/day administered via oral gavage once daily for 21 days. The class given is functional, organism-based.
The target of data set [17] is T1, 3-hydroxy-3-methylglutaryl-coenzyme A reductase (Sus scrofa). In words: Non-competitive inhibition of HMG-CoA reductase in pig liver microsomes using varying levels of HMG-CoA as substrate preincubated for 5 mins followed by NADPH addition measured after 15 mins by Lineweaver-Burk plot analysis. A digest of the protocol: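 HMG-CoA reductase kinetics: inhibitor at 5 to 20 μM, HMG-CoA at 2, 4, 6 and 8 μM. Initial velocities with and without inhibitor analysed by Lineweaver-Burk double-reciprocal plots.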

Data set [18] has as its system Mus musculus. Kind of data set: Hypolipidemic activity in KK-Ay diabetic mouse model assessed as reduction in serum NEFA level at 1 to 5 mg/kg/day administered via oral gavage once daily for 21 days. The format is functional, organism-based. A digest of the protocol: as §1

Calls of active or inactive are those of the source. No cut-off for these calls is given here.

Sucrase-isomaltase, intestinal, sequence (P23739 1-1013 limits assumed): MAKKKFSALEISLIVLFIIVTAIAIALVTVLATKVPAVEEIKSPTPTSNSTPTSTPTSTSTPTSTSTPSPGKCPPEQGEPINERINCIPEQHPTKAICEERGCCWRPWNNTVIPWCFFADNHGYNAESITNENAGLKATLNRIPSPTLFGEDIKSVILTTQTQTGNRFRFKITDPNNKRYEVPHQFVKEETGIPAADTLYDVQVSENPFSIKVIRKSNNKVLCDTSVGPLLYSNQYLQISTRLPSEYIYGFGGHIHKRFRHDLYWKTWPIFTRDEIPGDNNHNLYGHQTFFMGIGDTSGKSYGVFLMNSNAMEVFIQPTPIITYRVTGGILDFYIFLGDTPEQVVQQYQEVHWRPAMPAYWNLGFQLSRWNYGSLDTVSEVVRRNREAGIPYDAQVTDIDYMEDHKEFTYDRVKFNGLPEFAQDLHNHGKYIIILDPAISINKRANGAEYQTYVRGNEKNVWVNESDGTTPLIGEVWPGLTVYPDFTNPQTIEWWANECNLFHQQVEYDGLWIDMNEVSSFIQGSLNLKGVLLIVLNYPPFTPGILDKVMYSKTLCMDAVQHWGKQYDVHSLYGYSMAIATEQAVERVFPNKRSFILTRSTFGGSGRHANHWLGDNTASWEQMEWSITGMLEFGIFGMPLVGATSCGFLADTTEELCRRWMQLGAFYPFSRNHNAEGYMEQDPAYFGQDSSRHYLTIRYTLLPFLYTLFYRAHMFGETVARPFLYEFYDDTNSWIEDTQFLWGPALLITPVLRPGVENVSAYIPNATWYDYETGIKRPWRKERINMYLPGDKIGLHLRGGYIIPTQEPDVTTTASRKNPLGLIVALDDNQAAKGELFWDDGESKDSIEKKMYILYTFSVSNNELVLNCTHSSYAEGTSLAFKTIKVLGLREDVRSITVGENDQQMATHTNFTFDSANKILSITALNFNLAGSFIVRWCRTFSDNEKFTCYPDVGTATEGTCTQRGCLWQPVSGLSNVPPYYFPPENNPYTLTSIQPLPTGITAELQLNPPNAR
Sucrase-isomaltase, intestinal, sequence (P23739 1014-1841 limits assumed): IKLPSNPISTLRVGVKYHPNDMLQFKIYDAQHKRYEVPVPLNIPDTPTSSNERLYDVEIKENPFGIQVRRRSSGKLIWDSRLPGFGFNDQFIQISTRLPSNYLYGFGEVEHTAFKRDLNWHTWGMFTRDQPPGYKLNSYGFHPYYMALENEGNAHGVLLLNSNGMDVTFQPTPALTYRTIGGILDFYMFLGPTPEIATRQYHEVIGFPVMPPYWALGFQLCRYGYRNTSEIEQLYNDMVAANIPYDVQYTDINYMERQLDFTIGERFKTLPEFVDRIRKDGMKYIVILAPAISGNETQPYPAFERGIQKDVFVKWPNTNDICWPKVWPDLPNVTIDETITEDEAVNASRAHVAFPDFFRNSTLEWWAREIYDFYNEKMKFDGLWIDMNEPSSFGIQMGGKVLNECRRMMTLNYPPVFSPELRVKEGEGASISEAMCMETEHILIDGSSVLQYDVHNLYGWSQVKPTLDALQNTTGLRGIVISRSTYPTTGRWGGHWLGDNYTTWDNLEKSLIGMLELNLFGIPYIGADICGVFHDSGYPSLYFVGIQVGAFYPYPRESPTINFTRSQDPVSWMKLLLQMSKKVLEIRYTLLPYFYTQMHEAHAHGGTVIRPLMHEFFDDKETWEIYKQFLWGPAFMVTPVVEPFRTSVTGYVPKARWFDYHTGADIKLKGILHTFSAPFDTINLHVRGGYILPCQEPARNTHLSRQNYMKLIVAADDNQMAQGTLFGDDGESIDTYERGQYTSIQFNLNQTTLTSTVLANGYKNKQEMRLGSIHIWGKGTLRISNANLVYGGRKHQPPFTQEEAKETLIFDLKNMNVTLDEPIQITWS

As usually defined, the IC50 is the concentration at which inhibition is half-maximal. On to `CC(C)=CCC/C(C)=C/CCC1=C[C@H](c2cc(O)ccc2O)OC1=O`, for which the Activity result in the data set on Mus musculus [1], with Mus musculus [6], in the data set on Mus musculus [11], in the data set with Mus musculus [12] and in the data set with Mus musculus [14] was “Non-Toxic” in each case. The outcome in the data set on Mus musculus [2], in the data set with Mus musculus [3], in the data set with Mus musculus [7], in the data set on Mus musculus [8], in the data set with Mus musculus [9] and in the data set with Mus musculus [15] was Active. Moreover, the result in the data set on Mus musculus [16] and with Mus musculus [18] was Active. The inhibition entry in data set [4] was “Dose-dependent effect”. In addition, the concentration for half-maximal inhibition (IC50) in [5] turned out to be 12.3 µM; in data set [10], 67.6 µM; in data set [13], 0.4 µM. Besides, in data set [17], the inhibition result is “Active”.
